Data: ChEMBL document CHEMBL4118098, “Discovery of DS28120313 as a potent orally active hepcidin production inhibitor: Design and optimization of novel 4,6-disubstituted indazole derivatives” (Bioorg Med Chem Lett, 2017)
Each block holds one compound with its values, some of them ahead of it. The source made the active and inactive calls. The rule behind the calls is not given here.

How the values were obtained:
[1] = target: Tyrosine-protein kinase ABL1 (Homo sapiens) (UniProt P00519); experiment: Inhibition of ABL (unknown origin) at 0.19 uM relative to control
[2] = target: Serine/threonine-protein kinase Nek6 (Homo sapiens) (UniProt Q9HC98); experiment: Inhibition of NEK6 (unknown origin) at 0.19 uM relative to control
[3] = target: MAP/microtubule affinity-regulating kinase 4 (Homo sapiens) (UniProt Q96L34); experiment: Inhibition of MARK4 (unknown origin) at 0.19 uM relative to control
[4] = target: Serine/threonine-protein kinase pim-3 (Homo sapiens) (UniProt Q86V86); experiment: Inhibition of PIM3 (unknown origin) at 0.19 uM relative to control
[5] = target: ALK tyrosine kinase receptor (Homo sapiens) (UniProt Q9UM73); experiment: Inhibition of ALK (unknown origin) at 0.19 uM relative to control
[6] = test system: Tyrosine-protein kinase ABL1 (Homo sapiens), P00519 [Q252H]; experiment: Inhibition of Abl Q252H mutant (unknown origin) at 0.19 uM relative to control
[7] = test system: Fibroblast growth factor receptor 4 (Homo sapiens), P22455 [V550L]; experiment: Inhibition of FGFR4 V550L mutant (unknown origin) at 0.19 uM relative to control
[8] = target: Calcium/calmodulin-dependent protein kinase type II subunit beta (Homo sapiens) (UniProt Q13554); experiment: Inhibition of CAMK2 (unknown origin) at 0.19 uM relative to control
[9] = target: RAC-beta serine/threonine-protein kinase (Homo sapiens) (UniProt P31751); experiment: Inhibition of AKT2 (unknown origin) at 0.19 uM relative to control
[10] = target: Serine/threonine-protein kinase Sgk1 (Homo sapiens) (UniProt O00141); experiment: Inhibition of SGK1 (unknown origin) at 0.19 uM relative to control
[11] = target: Cyclin-dependent kinase 5/CDK5 activator 1 (Homo sapiens) (UniProt Q00535+Q15078); experiment: Inhibition of CDK5/p25 (unknown origin) at 0.19 uM relative to control; assay type: protein-complex assay
[12] = target: Calcium/calmodulin-dependent protein kinase type II subunit gamma (Homo sapiens) (UniProt Q13555); experiment: Inhibition of CaMK2-gamma (unknown origin) at 0.19 uM relative to control
[13] = target: Protein kinase C beta type (Homo sapiens) (UniProt P05771); experiment: Inhibition of PKC-beta2 (unknown origin) at 0.19 uM relative to control
[14] = species: Homo sapiens; experiment: Inhibition of PKA (unknown origin) at 0.19 uM relative to control
[15] = target: Fibroblast growth factor receptor 1 (Homo sapiens) (UniProt P11362); experiment: Inhibition of FGFR1 (unknown origin) at 0.164 uM relative to control
[16] = target: ALK tyrosine kinase receptor (Homo sapiens) (UniProt Q9UM73); experiment: Inhibition of ALK (unknown origin) at 0.164 uM relative to control
[17] = target: Tyrosine-protein kinase ITK/TSK (Homo sapiens) (UniProt Q08881); experiment: Inhibition of ITK (unknown origin) at 0.164 uM relative to control
[18] = target: Ephrin type-A receptor 4 (Homo sapiens) (UniProt P54764); experiment: Inhibition of EPHA4 (unknown origin) at 0.164 uM relative to control
[19] = target: Serine/threonine-protein kinase PAK 4 (Homo sapiens) (UniProt O96013); experiment: Inhibition of PAK4 (unknown origin) at 0.164 uM relative to control
[20] = target: Mitogen-activated protein kinase 13 (Homo sapiens) (UniProt O15264); experiment: Inhibition of p38-delta (unknown origin) at 0.164 uM relative to control
[21] = test system: Mus musculus; experiment: Antiinflammatory activity in C57BL/6J mouse assessed as reduction in recombinant mouse IL-6 induced serum hepcidin level at 30 mg/kg, po pretreated for 30 mins followed by IL-6 challenge and measured after 4 hrs by LC-MS/MS analysis; assay type: functional, organism-based
Summary of the method: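 Male C57BL/6J mice, 9 weeks old, were dosed orally at 30 mg/kg (0.5% methylcellulose suspension, n = 4) 30 min before intravenous mouse IL-6. Blood was taken 4 h after IL-6 and serum hepcidin concentration measured. The comparison was against a 0.5% MC vehicle group, with a saline group included, by t-test.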

[22] = target: Serine/threonine-protein kinase PAK 5 (Homo sapiens) (UniProt Q9P286); experiment: Inhibition of PAK5/PAK7 (unknown origin) at 0.164 uM relative to control
[23] = target: Calcium/calmodulin-dependent protein kinase type II subunit alpha (Homo sapiens) (UniProt Q9UQM7); experiment: Inhibition of CaMK2a (unknown origin) at 0.164 uM relative to control
[24] = target: Ribosomal protein S6 kinase alpha-2 (Homo sapiens) (UniProt Q15349); experiment: Inhibition of RSK3 (unknown origin) at 0.164 uM relative to control
[25] = target: Cytoplasmic tyrosine-protein kinase BMX (Homo sapiens) (UniProt P51813); experiment: Inhibition of BMX (unknown origin) at 0.164 uM relative to control
[26] = target: Cyclin-dependent kinase 3 (Homo sapiens) (UniProt Q00526); experiment: Inhibition of CDK3 (unknown origin) at 0.164 uM relative to control
[27] = species: Homo sapiens; experiment: Inhibition of PKA (unknown origin) at 0.164 uM relative to control
[28] = test system: Mitogen-activated protein kinase 14 (Homo sapiens), Q16539 [T106M]; experiment: Inhibition of SAPK2a T106M mutant (unknown origin) at 0.164 uM relative to control
[29] = target: Dual specificity tyrosine-phosphorylation-regulated kinase 2 (Homo sapiens) (UniProt Q92630); experiment: Inhibition of DYRK2 (unknown origin) at 0.164 uM relative to control
[30] = target: Serine/threonine-protein kinase 4 (Homo sapiens) (UniProt Q13043); experiment: Inhibition of MST1 (unknown origin) at 0.164 uM relative to control
[31] = target: Discoidin domain-containing receptor 2 (Homo sapiens) (UniProt Q16832); experiment: Inhibition of DDR2 (unknown origin) at 0.164 uM relative to control
[32] = target: Calcium/calmodulin-dependent protein kinase type II subunit beta (Homo sapiens) (UniProt Q13554); experiment: Inhibition of CaMK2-beta (unknown origin) at 0.45 uM relative to control
[33] = target: Casein kinase I isoform gamma-3 (Homo sapiens) (UniProt Q9Y6M4); experiment: Inhibition of CK1-gamma3 (unknown origin) at 0.45 uM relative to control

inhibition [1]: 83.7%
inhibition [2]: -1%
inhibition [3]: 0.7%
inhibition [4]: -3.7%
inhibition [5]: 6.7%
inhibition [6]: 71%
inhibition [7]: 0.7%
inhibition [8]: 1%
inhibition [9]: 1%
inhibition [10]: 6.3%
inhibition [11]: -4%
inhibition [12]: -4%
inhibition [13]: 0.3%
inhibition [14]: 5.7%
SMILES: Cc1[nH]nc(C2CC2)c1-c1ccc2c(-c3ccc(N4CCN(C)CC4)nc3)n[nH]c2c1

inhibition [15]: 9.7%
inhibition [16]: 4.3%
inhibition [17]: 6%
inhibition [18]: -2.3%
inhibition [19]: 5.7%
inhibition [20]: 0.7%
inhibition [22]: 5%
inhibition [23]: -0.3%
inhibition [24]: 4.7%
inhibition [25]: 17.7%
inhibition [26]: -8.3%
inhibition [27]: 5.7%
inhibition [28]: 0.7%
inhibition [29]: 4.7%
inhibition [30]: -2.3%
inhibition [31]: 1.7%
SMILES: COC(=O)Nc1cc(-c2c(C3CC3)n[nH]c2C)cc2[nH]ncc12
Activity [21]: Active

inhibition [32]: -0.3%
inhibition [33]: -0.7%
SMILES: Cc1n[nH]c(C)c1-c1ccc2c(NC(=O)c3ccc(N4CCN(C)CC4)cc3)n[nH]c2c1
